# Assay results pooled from the literature.
# Compare with care: the assays were run in different laboratories.
# Target: Serine/threonine-protein kinase MRCK alpha (CDC42BPA, Homo sapiens, UniProt Q5VT25)
Compound,test,setting,measurement,result
Cc1ccc(Nc2nccc(N(C)c3ccc4c(C)n(C)nc4c3)n2)cc1S(N)(=O)=O,"enzyme activity, inhibitor",10 µM,inhibition,1%
O=C1Nc2ccc(Cl)cc2C1=Cc1cc(Cl)c(O)c(Cl)c1,cell-free assay,0.5 µM,remaining signal,96.1%
Nc1ncnc2occ(-c3ccc(NC(=O)Nc4cc(C(F)(F)F)ccc4F)cc3)c12,"enzyme activity, inhibitor",20 µM,remaining activity,0.05%
O=C(NS(=O)(=O)c1ccc(NCC2CCOCC2)c([N+](=O)[O-])c1)c1ccc(N2CCN(Cc3ccc(C(F)(F)F)cc3-c3ccc(Cl)cc3)CC2)cc1Oc1cnc2[nH]ccc2c1,"cell-free assay, competition with immobilised ligand",1 µM,remaining binding,96%
O=C(Nc1cnn(-c2csc(C(=O)NC3COC3)c2)c1)Nc1c(F)cccc1Cl,"enzyme activity, inhibitor",5 µM,remaining activity,99%
CCN(CC)c1ccc(C2=NNC(=O)CC2C)cc1[N+](=O)[O-] (stereo not drawn),"enzyme activity, inhibitor",10 µM,remaining activity,78%
CC(C)(C)c1nc2c(s1)c1nc(N)ncc1c1ccc(NS(=O)(=O)c3c(F)cccc3F)c(F)c12,"enzyme activity, inhibitor, radiometric",1 µM,remaining activity,82%
CC1=C(C#N)[C@@H](c2ccc3[nH]nc(C)c3c2)C(C#N)=C(c2ccc(Cl)cc2)N1,"cell-free assay, competition with immobilised ligand",1 µM,remaining binding,82.2%
CCCOc1ccc(OC)c(F)c1C(=O)c1ccc(C(=O)N[C@@H]2CNC[C@H]2NC(=O)c2ccc3[nH]ncc3c2)cc1,"enzyme activity, inhibitor",0.75 µM,remaining activity,20%
COc1cc2ncnc(Nc3ccc(Oc4ccccc4)cc3C)c2cc1OC,"enzyme activity, inhibitor",1 µM,inhibition,6%
CCS(=O)(=O)c1cc2cc(C[C@](O)(CC(C)(C)c3ccc(F)cc3C(N)=O)C(F)(F)F)[nH]c2cn1,"cell-free assay, competition with immobilised ligand",1 µM,remaining binding,89%
CNC(=O)c1cc(Oc2ccc(NC(=O)Nc3ccc(Cl)c(C(F)(F)F)c3)cc2)ccn1,"enzyme activity, inhibitor",0.3 µM,inhibition,9%
O=C(O)c1cc(-c2ccc(C3CCNCC3)cc2)c2ccc(-c3ccc(C(F)(F)F)cc3)cc2c1,"cell-free assay, competition with immobilised ligand",1 µM,remaining binding,100%
CCOc1cc(-c2nncn2C)ccc1Nc1ncc2cc(C)nc(NCC(C)(C)C)c2n1,"enzyme activity, inhibitor, FRET",1 µM,inhibition,< 15%
CC(C)(O)[C@H]1CC[C@H](Nc2ccc3ncc(-c4cccc(C(F)(F)F)c4)n3n2)CC1,"enzyme activity, inhibitor",1 µM,remaining activity,95.8%
CC(C)(O)c1cncc(-c2nc3ccc(F)cc3n2C2CC2)c1,"cell-free assay, competition with immobilised ligand",1 µM,remaining binding,100%
CCN(CC)CCNC(=O)c1c(C)[nH]c(/C=C2\C(=O)Nc3ccc(F)cc32)c1C,"enzyme activity, inhibitor",0.3 µM,inhibition,8%
CSc1cccnc1N1CCN(Cc2nc3ccccc3[nH]2)CC1,"cell-free assay, competition with immobilised ligand",1 µM,remaining binding,100%
CN1CC(Oc2cnc(C#N)cc2-c2ccn3nc(NC(=O)C4CC4)cc3c2)C1,"enzyme activity, inhibitor",1 µM,inhibition,-14%
COc1ccc2cc(OCC3(C(=O)O)CN(C(=O)c4ccc(F)cc4)C3)ccc2c1,"cell-free assay, competition with immobilised ligand",1 µM,remaining binding,100%
N#CCCc1ccc2c(c1)-c1[nH]c3ccc([N+](=O)[O-])cc3c1CC(=O)N2,cell-free assay,0.5 µM,remaining signal,73.1%
